Test [1] addresses T1, Pepsin A (Sus scrofa, UniProt P00791). Kind of test: Compound was measured for the apparent inhibition constant at pepsin. The method, boiled down: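 Apparent Ki from the pepsin–hemoglobin assay: pH 2.0 KCl–HCl buffer, 30 min total at 37 °C, perchloric acid quench, A280 of supernatant minus blank. IC50 came from % inhibition vs log [inhibitor], four replicates at ≥5 concentrations. Ki(app) was calculated as IC50 − 0.5[E]0, where [E]0 is the enzyme concentration.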

In test [2] the target is T1, Pepsin A. As to the kind of experiment: Compound was measured for the inhibition of pepsin hydrolysis of hemoglobin. The essentials:
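Porcine pepsin acting on hemoglobin substrate (0.5% solution) with inhibitor in 0.02 M KCl–HCl, pH 2.0. Substrate and inhibitor were preincubated 3 min at 37 °C, then enzyme was added for 27 min at 37 °C. The reaction was quenched with 1.5 M perchloric acid, protein was spun out, and A280 was read minus a no-enzyme blank. Four replicates at ≥5 concentrations; IC50 from % inhibition vs log concentration.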

T1 sequence (P00791 whole entry): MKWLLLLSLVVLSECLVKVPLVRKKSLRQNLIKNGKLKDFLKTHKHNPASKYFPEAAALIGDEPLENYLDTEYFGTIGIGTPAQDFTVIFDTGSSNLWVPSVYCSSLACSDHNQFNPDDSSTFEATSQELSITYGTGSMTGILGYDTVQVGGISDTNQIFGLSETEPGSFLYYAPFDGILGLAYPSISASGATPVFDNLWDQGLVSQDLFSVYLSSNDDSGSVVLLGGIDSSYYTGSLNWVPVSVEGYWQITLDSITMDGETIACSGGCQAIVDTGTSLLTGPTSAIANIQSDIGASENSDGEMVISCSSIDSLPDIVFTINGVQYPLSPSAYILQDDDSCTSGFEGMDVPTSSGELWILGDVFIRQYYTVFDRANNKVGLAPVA

In the case of `CC(C)[C@H](NC(=O)OCc1ccccc1)C(=O)N[C@H](C(=O)NC(c1ccc(O)cc1)C(O)CC(=O)O)C(C)C` (stereo partly specified), the Ki at Pepsin A [1] is 1130 µM. This molecule showed a half-inhibitory concentration (IC50) on Pepsin A [2] of 1130 µM.
With `CCCCC(NC(=O)[C@@H](NC(=O)[C@@H](NC(=O)OCc1ccccc1)C(C)C)C(C)C)C(O)CC(=O)O` (stereo partly specified), the IC50 on Pepsin A [2] was 0.01 µM. That is a double-digit nanomolar value.
Regarding `CC(C)[C@H](NC(=O)OCc1ccccc1)C(=O)N[C@H](C(=O)NC(c1ccccc1)C(O)CC(=O)O)C(C)C` (stereo partly specified), the Ki on Pepsin A [1] is 0.41 µM. At Pepsin A [2], this molecule had an IC50 of 0.42 µM.
As to `CC(C)CC(NC(=O)[C@@H](NC(=O)[C@H](NC(=O)OCc1ccccc1)C(C)C)C(C)C)C(O)CC(=O)O` (stereo partly specified), on Pepsin A [1], the Ki amounted to 39.4 µM. Moreover, on Pepsin A [2], the IC50 came to 39.4 µM.
As to `CCCCC(NC(=O)[C@@H](NC(=O)[C@H](NC(=O)OCc1ccccc1)C(C)C)C(C)C)C(O)CC(=O)O` (stereo partly specified), at Pepsin A [1], the Ki is 17.7 µM. Further, 17.7 µM corresponded to half-maximal inhibition against Pepsin A [2] (IC50).
For the molecule `CC(C)CC(NC(=O)[C@@H](NC(=O)[C@@H](NC(=O)OCc1ccccc1)C(C)C)C(C)C)C(O)CC(=O)O` (stereo partly specified), the Ki at Pepsin A [1] was 0.19 µM. This molecule also displayed an IC50 at Pepsin A [2] of 0.2 µM.
For `CC(C)[C@H](NC(=O)[C@H](NC(=O)OCc1ccccc1)C(C)C)C(=O)NC(c1ccc(O)cc1)C(O)CC(=O)O` (stereo partly specified), the Ki at Pepsin A [1] stood at 1540 µM. The midpoint of inhibition at Pepsin A [2], the IC50, lay at 1540 µM.
Turning to `CC(C)[C@H](NC(=O)[C@H](NC(=O)OCc1ccccc1)C(C)C)C(=O)NC(c1ccccc1)C(O)CC(=O)O` (stereo partly specified), the Ki at Pepsin A [1] came out at 346 µM. The IC50 against Pepsin A [2] was 346 µM.
Take `CC(C)CC(=O)N[C@H](C(=O)N[C@H](C(=O)N[C@@H](CC(C)C)[C@@H](O)CC(=O)N[C@@H](C)C(=O)N[C@@H](CC(C)C)[C@@H](O)CC(=O)O)C(C)C)C(C)C` [PEPSTATIN]: the IC50 on Pepsin A [2] worked out at 0.007 µM. That is a single-digit nanomolar value.

These data come from ChEMBL document CHEMBL1125824, “New pepstatin analogues: synthesis and pepsin inhibition” (J Med Chem, 1991).
